How the values were obtained:
[1] = target: T1, Fatty-acid amide hydrolase 1 (Rattus norvegicus) (UniProt P97612); test: Inhibition of FAAH in rat brain homogenates at 10 uM; type: tissue-based
T1 sequence (whole entry): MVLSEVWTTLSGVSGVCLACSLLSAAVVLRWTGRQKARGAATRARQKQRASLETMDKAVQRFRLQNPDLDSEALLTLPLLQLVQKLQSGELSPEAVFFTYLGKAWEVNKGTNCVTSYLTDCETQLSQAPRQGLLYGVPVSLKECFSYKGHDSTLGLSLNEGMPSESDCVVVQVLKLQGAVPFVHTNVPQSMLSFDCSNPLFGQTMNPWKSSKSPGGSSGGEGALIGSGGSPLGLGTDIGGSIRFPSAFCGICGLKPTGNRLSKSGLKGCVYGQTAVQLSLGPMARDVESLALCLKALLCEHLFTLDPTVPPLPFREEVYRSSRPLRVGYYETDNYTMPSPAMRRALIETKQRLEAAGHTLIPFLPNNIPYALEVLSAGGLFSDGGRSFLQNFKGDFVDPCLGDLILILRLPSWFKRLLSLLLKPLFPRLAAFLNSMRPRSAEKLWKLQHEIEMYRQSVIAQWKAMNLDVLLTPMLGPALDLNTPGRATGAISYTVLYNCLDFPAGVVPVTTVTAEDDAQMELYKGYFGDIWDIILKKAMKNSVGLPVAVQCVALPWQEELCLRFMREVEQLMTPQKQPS
Outline: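 FAAH activity in adult rat brain membranes, prepared by homogenization in HEPES pH 7.0 and repeated centrifugation at 36 000 g. Compound at 10 µM incubated with [3H]-anandamide (2 µM final) in Tris-HCl pH 7.6, EDTA, 0.1% BSA for 10 min at 37 °C. Stopped on ice with chloroform/methanol; radioactivity in the aqueous methanol phase counted. Blanks without homogenate.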

Cannabinoid receptor 1 [2] = target: T2, Cannabinoid receptor 1 (Homo sapiens, UniProt P21554); test: Displacement of [3H]SR141716A from human CB1 receptor expressed in CHO cells at 10 uM; type: cell-based
Outline: (§1)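 Radioligand competition on membranes from CHO cells stably transfected with human CB1 or CB2. Radioligands at 1 nM: [3H]-SR141716A for hCB1, [3H]-CP-55,940 for hCB2. Compound screened at 10 µM. 40 µg membrane protein; Tris-HCl pH 7.4 buffer with MgCl2, EDTA, 0.5% BSA; 1 h at 30 °C. Filtered on PEI-treated GF/B filters and counted. Nonspecific binding with 10 µM HU-210. Result given as % displacement.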

[3] = target: Cannabinoid receptor 2 (Homo sapiens) (UniProt P34972); test: Displacement of [3H]CP-55940 from human CB2 receptor expressed in CHO cells at 10 uM; type: cell-based; outline: as §1
Cannabinoid receptor 1 [4] = target: T2, Cannabinoid receptor 1
[5] = target: Cannabinoid receptor 1 (Rattus norvegicus) (UniProt P20272); test: Potency at rat CB1 receptor in a [35S]GTPgammaS functional assay at 10 uM; conditions: filed as antagonist
Outline: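 [35S]-GTPγS binding in rat cerebellum homogenate, 40 µg protein. Buffer: Tris-HCl pH 7.4 with 100 mM NaCl, 0.1% BSA and 20 µM GDP. Compound at 10 µM; 0.05 nM [35S]-GTPγS final; 1 h at 30 °C. Filtered on GF/B and counted. Nonspecific binding with 100 µM Gpp(NH)p. Mean ± SEM of at least three experiments in duplicate.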

Cannabinoid receptor 1 [6] = target: Cannabinoid receptor 1 (Rattus norvegicus, UniProt P20272); test: Displacement of [3H]SR141716A from CB1 receptor in rat cerebellum; type: tissue-based
Outline: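 40 µg protein; Tris-HCl pH 7.4 buffer with 0.5% BSA; 1 h at 30 °C. Compound at varying concentrations; nonspecific binding with 10 µM HU-210. IC50 by nonlinear regression, converted to Ki by Cheng-Prusoff. Mean ± SEM of at least four experiments in duplicate.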

Cannabinoid receptor 1 [7] = target: T2, Cannabinoid receptor 1; test: Potency at human CB1 receptor in a [35S]GTP-gamma-S functional assay

Cannabinoid receptor 1 (Rattus norvegicus), sequence (P20272 whole entry): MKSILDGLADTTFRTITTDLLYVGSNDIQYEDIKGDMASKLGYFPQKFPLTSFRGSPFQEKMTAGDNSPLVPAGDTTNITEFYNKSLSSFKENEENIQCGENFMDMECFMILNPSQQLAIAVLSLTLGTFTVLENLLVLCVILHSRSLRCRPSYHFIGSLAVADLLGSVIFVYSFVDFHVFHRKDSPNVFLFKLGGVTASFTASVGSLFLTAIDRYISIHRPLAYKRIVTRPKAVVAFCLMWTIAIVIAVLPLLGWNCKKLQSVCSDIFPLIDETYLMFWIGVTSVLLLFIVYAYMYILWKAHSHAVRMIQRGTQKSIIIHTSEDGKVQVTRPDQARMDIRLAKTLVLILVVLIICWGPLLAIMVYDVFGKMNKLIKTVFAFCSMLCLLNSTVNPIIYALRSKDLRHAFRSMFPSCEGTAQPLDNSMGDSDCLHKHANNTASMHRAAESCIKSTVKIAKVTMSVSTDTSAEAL
Cannabinoid receptor 1 (Rattus norvegicus, UniProt P20272), sequence (P20272 whole entry): as above
Cannabinoid receptor 2 (Homo sapiens), sequence (P34972 whole entry): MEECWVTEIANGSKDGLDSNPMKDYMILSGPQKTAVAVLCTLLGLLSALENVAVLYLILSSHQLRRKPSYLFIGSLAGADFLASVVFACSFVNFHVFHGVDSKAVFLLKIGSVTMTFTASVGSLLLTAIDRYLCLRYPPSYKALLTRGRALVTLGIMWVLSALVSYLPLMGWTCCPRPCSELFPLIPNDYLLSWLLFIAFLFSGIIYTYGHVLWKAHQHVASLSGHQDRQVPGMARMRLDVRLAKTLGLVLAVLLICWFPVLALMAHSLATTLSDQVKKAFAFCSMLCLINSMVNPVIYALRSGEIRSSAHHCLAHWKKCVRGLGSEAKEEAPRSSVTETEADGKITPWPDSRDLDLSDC
T2 sequence (P21554 whole entry): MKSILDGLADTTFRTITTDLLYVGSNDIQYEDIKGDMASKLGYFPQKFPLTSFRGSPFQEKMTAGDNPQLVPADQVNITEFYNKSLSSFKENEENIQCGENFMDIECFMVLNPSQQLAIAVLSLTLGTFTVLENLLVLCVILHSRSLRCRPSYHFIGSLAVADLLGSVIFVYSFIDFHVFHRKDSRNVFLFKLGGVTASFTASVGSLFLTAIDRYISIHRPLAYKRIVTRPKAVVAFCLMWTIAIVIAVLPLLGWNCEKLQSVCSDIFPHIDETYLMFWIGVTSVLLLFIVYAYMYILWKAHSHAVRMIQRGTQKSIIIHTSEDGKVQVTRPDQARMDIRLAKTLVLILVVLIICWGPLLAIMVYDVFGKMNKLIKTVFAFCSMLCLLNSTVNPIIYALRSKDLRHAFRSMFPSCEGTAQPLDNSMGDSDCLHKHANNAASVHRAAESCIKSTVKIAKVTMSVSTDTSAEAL

Structure (SMILES)	inhibition [1]	Activity (Cannabinoid receptor 1 [2])	Activity [3]	Ki (Cannabinoid receptor 1 [4])	Activity [5]	Ki (Cannabinoid receptor 1 [6])	EC50 (Cannabinoid receptor 1 [7])
O=C1C(c2ccccc2)N(c2ccccc2)C(=S)N1c1ccccc1 (stereo not given)	11.8%	61.7%	< 10%	> 8000 nM	–	–	–
O=C1NC(=O)N(c2ccccc2)C1c1ccc(Br)cc1 (stereo not given)	–	< 15%	< 10%	–	–	–	–
O=C1C(c2ccc(Cl)cc2)N(c2ccc(Cl)cc2)C(=O)N1c1ccc(Cl)cc1 (stereo not given)	< 10%	71.6%	28.1%	1880 nM	Antagonist	2620 nM	1110 nM
COc1ccc(N2C(=O)NC(=O)C2c2ccccc2)cc1 (stereo not given)	–	< 10%	< 10%	–	–	–	–
CCCCCCCN1C(=O)C(c2ccccc2)N(c2ccccc2)C1=O (stereo not given)	–	–	< 10%	–	–	–	–
O=C1C(c2ccccc2)N(c2ccc(Cl)c(Cl)c2)C(=S)N1c1ccc(Cl)c(Cl)c1 (stereo not given)	22.9%	78.7%	< 10%	2000 nM	–	–	–
O=C1C(c2ccccc2)N(c2ccc(Cl)cc2)C(=O)N1c1ccc(Cl)cc1 (stereo not given)	< 10%	101%	21.6%	353 nM	Antagonist	247 nM	309 nM
O=C1C(c2ccc(Cl)cc2)N(c2cccc(Cl)c2)C(=O)N1c1cccc(Cl)c1 (stereo not given)	< 10%	67.4%	24.8%	3310 nM	–	–	–
O=C1C(c2ccccc2)N(c2ccc(Br)cc2)C(=O)N1c1ccc(Br)cc1 (stereo not given)	< 10%	102%	35.6%	243 nM	Antagonist	311 nM	195 nM
O=C1C(c2ccccc2)N(C2CCCCC2)C(=O)N1C1CCCCC1 (stereo not given)	–	25%	–	–	–	–	–
O=C1NC(=O)N(c2ccc(Cl)cc2)C1c1ccccc1 (stereo not given)	–	< 15%	< 10%	–	–	–	–
O=C1NC(=O)N(c2ccc(Br)cc2)C1c1ccccc1 (stereo not given)	–	25.2%	< 10%	–	–	–	–
O=C1NC(=O)N(c2ccc(I)cc2)C1c1ccccc1 (stereo not given)	–	< 20%	< 10%	–	–	–	–
CCCCCCC(C)(C)c1cc(O)c2c(c1)OC(C)(C)[C@@H]1CC=C(CO)C[C@@H]21	–	–	–	18.6 nM	–	2.75 nM	0.6 nM
CCCCCC(=O)N1C(=O)C(c2ccccc2)N(c2ccccc2)C1=O (stereo not given)	–	< 10%	< 10%	–	–	–	–
O=C1C(c2ccc(Br)cc2)N(c2ccccc2)C(=S)N1c1ccccc1 (stereo not given)	19.1%	85.1%	< 10%	6310 nM	–	–	–
O=C1C(c2ccccc2)N(c2ccc(O)cc2)C(=S)N1c1ccc(O)cc1 (stereo not given)	31.5%	< 20%	< 10%	–	–	–	–

Structure (SMILES)	inhibition [1]	Activity (Cannabinoid receptor 1 [2])	Activity [3]	Ki (Cannabinoid receptor 1 [4])	Activity [5]	Ki (Cannabinoid receptor 1 [6])	EC50 (Cannabinoid receptor 1 [7])
O=C1NC(=O)N(c2ccc(Cl)cc2)C1c1ccc(Br)cc1 (stereo not given)	–	< 15%	< 10%	–	–	–	–
O=C1C(c2ccccc2)N(c2ccc(Br)cc2)C(=S)N1c1ccc(Br)cc1 (stereo not given)	< 10%	100%	< 15%	1450 nM	–	–	1620 nM
CCCCCN1C(=O)C(c2ccccc2)N(c2ccccc2)C1=O (stereo not given)	–	41.1%	< 10%	–	–	–	–
O=C1C(c2ccccc2)N(c2ccccc2)C(=O)N1c1ccccc1 (stereo not given)	< 10%	57.1%	< 10%	6300 nM	–	–	–
O=C1C(c2ccc(Br)cc2)N(c2ccccc2)C(=O)N1c1ccccc1 (stereo not given)	14.5%	75.4%	< 15%	4030 nM	–	–	–
COc1ccc(N2C(=O)C(c3ccccc3)N(c3ccc(OC)cc3)C2=S)cc1 (stereo not given)	< 10%	65.6%	< 20%	7030 nM	–	–	–
Cc1ccc(N2C(=O)C(c3ccccc3)N(c3ccc(C)cc3)C2=S)cc1 (stereo not given)	< 10%	80.1%	< 20%	4970 nM	–	–	–
O=C(c1ccccc1)N1C(=O)C(c2ccccc2)N(c2ccccc2)C1=O (stereo not given)	–	< 10%	< 10%	–	–	–	–
O=C1C(c2ccccc2)N(c2cccc(I)c2)C(=S)N1c1cccc(I)c1 (stereo not given)	17.4%	81.2%	< 15%	692 nM	–	–	461 nM
COc1ccc(N2C(=O)C(c3ccccc3)N(c3ccc(OC)cc3)C2=O)cc1 (stereo not given)	< 10%	57.8%	31.4%	6460 nM	–	–	–
O=C1C(c2ccccc2)N(c2cccc(Cl)c2)C(=O)N1c1cccc(Cl)c1 (stereo not given)	< 10%	76%	32.1%	2110 nM	–	–	936 nM
O=C1NC(=O)N(c2ccccc2)C1c1ccccc1 (stereo not given)	–	< 10%	< 10%	–	–	–	–
O=C1C(c2ccccc2)N(c2ccc(Cl)cc2)C(=S)N1c1ccc(Cl)cc1 (stereo not given)	11.4%	93.7%	< 10%	2160 nM	–	–	2100 nM
O=C1NC(=O)N(c2ccc(Br)cc2)C1c1ccc(Br)cc1 (stereo not given)	–	< 15%	< 10%	–	–	–	–
O=C1C(c2ccc(Br)cc2)N(c2ccc(Cl)cc2)C(=O)N1c1ccc(Cl)cc1 (stereo not given)	15.4%	79.1%	< 20%	905 nM	Antagonist	1740 nM	1230 nM
O=C1C(c2ccc(Cl)cc2)N(c2ccccc2)C(=O)N1c1ccccc1 (stereo not given)	13.7%	60.2%	< 15%	6660 nM	–	–	–
O=C1NC(=S)N(c2ccccc2)C1c1ccccc1 (stereo not given)	–	< 10%	< 10%	–	–	–	–
